Data: ChEMBL document CHEMBL3525937, “Drug efflux transporter multidrug resistance-associated protein 5 affects sensitivity of pancreatic cancer cell lines to the nucleoside anticancer drug 5-fluorouracil” (Drug Metab Dispos, 2011)
Calls of active or inactive are those of the source. The calls are words filed in the database; no cut-off is given here.

How the values were obtained:
[1] = Cytotoxicity against human Patu-02 cells assessed as increase of cell death at 100 uM after 48 hrs using propidium iodide staining by cytofluorometric analysis; assay type: functional
In short: (§1)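 Patu-02 cells stably transfected with an MRP5 siRNA expression vector or empty vector (hygromycin B selected, single-cell cloned, RT-PCR screened) were exposed to 5-FU (3.3–100 M) for 48 h. Cell death was measured as PI uptake (2 g/ml, 5 min, 4°C, dark) by flow cytometry on 10,000 gated cells. Three assays were run in triplicate.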

[2] = Cytotoxicity against human Colo-357 cells expressing MRP5 assessed as cell killing at 10 uM after 48 hrs using propidium iodide staining by cytofluorometric analysis; assay type: functional, COLO357
In short: (§2)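 Colo-357 cells stably transfected with pcDNA3.1/hygro-MRP5 or empty vector were cultured with 5-FU (1–33 M) for 48 h. Cells were harvested, stained with 2 g/ml propidium iodide in PBS for 5 min at 4°C in the dark, and PI uptake was read by flow cytometry (10,000 cells, debris gated out). Values are the percentage of dead cells from three assays in triplicate.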

MRP5 [3] = experiment: Induction of MRP5 expression in human Patu-T cells after 6 months by RT-PCR analysis relative to control; assay type: cell-based, PaTu 8988t; conditions: read-out: FC
In short: (§3)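 Patu-8988T cells were cultured 6 months with increasing 5-FU, then kept at least 1 week drug-free. Transcripts were quantified by real-time RT-PCR on 20 ng cDNA with a Tris/KCl/MgCl2 platinum Taq master mix and ROX reference. Expression is reported relative to untreated parental Patu-T cells.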

[4] = Cytotoxicity against human MRP5 knockdown Patu-02 cells assessed as increase of cell death at 100 uM after 48 hrs using propidium iodide staining by cytofluorometric analysis; assay type: functional; in short: as §1
[5] = Cytotoxicity against human Colo-357 cells assessed as cell killing at 1 uM after 48 hrs using propidium iodide staining by cytofluorometric analysis; assay type: functional, COLO357; in short: as §2
[6] = Cytotoxicity against human Patu-02 cells assessed as increase of cell death at 10 uM after 48 hrs using propidium iodide staining by cytofluorometric analysis; assay type: functional; in short: as §1
[7] = molecular target: T1, ATP-binding cassette sub-family C member 5 (Homo sapiens, UniProt O15440); experiment: Activity at MRP5 in human Colo-357 cells assessed as decrease of drug accumulation after 2 hrs relative to wild type cells; assay type: ADME, cell-based; parameters: scale not given: the % may be the effect or the level left; conditions: colo357, 2 h
In short: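 Stably transfected Colo-357 (pcDNA3.1/hygro-MRP5 vs empty vector, hygromycin B selected), subconfluent, seeded in triplicate, grown overnight, then incubated at 37°C with 7.6 M [14C]5-FU (0.4 Ci/ml, 52 mCi/mmol) for timed intervals. Washed with ice-cold PBS, lysed in 0.2% SDS, scintillation counted, normalised to protein.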

[8] = Cytotoxicity against human Patu-02 cells by crystal violet staining; assay type: functional, cell-based
In short: (§4)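 Cells plated at 5000–10,000 per well and left 24 h, then exposed to drug in medium for the set time at 37°C, 5% CO2. Washed with PBS, fixed 15 min in 4% paraformaldehyde and stained 5 min with 0.5% crystal violet in methanol. Lysed in 1% SDS, OD read at 570 nm with untreated cells as 100%. IC50 fitted by nonlinear sigmoidal regression over at least five concentrations, each in triplicate; three independent experiments.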

[9] = molecular target: T1, ATP-binding cassette sub-family C member 5; experiment: Activity at MRP5 in human Colo-357 cells assessed as increase of drug efflux after 60 mins relative to wild type cells; assay type: ADME, cell-based; conditions: colo357, 1 h
In short: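 Transfected Colo-357 cells seeded in triplicate were preloaded 2 h with [14C]5-FU in energy-depletion medium (glucose-free, pyruvate-free, sodium azide). After two washes, medium was switched to ordinary drug-free growth medium, and medium radioactivity was sampled at time points over 60 min. Results are expressed as released radioactivity relative to radioactivity accumulated during loading.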

[10] = Cytotoxicity against human Patu-T cells by crystal violet staining; assay type: functional, cell-based; conditions: PaTu 8988t; in short: as §4
[11] = Cytotoxicity against human Patu-02 cells assessed as increase of cell death at 3.3 uM after 48 hrs using propidium iodide staining by cytofluorometric analysis; assay type: functional; in short: as §1
PaTu 8988t = experiment: Induction of thymidylate synthase expression in human Patu-T cells after 6 months by RT-PCR analysis relative to control; assay type: functional, cell-based; in short: as §3
MRP4 = experiment: Induction of MRP4 expression in human Patu-T cells after 6 months by RT-PCR analysis relative to control; assay type: cell-based, PaTu 8988t; conditions: read-out: FC; in short: as §3
[12] = Cytotoxicity against human Colo-357 cells assessed as cell killing at 33 uM after 48 hrs using propidium iodide staining by cytofluorometric analysis; assay type: functional, COLO357; in short: as §2
DAN-G = experiment: Cytotoxicity against human DAN-G cells by crystal violet staining; assay type: functional, cell-based; in short: as §4
[13] = Induction of BCRP expression in human Patu-T cells after 6 months by RT-PCR analysis relative to control; assay type: ADME, cell-based; conditions: patu 8988t, 4383 h; in short: as §3
[14] = Cytotoxicity against human MRP5 knockdown Patu-02 cells assessed as increase of cell death at 33 uM after 48 hrs using propidium iodide staining by cytofluorometric analysis; assay type: functional; in short: as §1
[15] = Cytotoxicity against human Colo-357 cells assessed as cell killing at 10 uM after 48 hrs using propidium iodide staining by cytofluorometric analysis; assay type: functional, COLO357; in short: as §2
COLO357 = experiment: Cytotoxicity against human Colo-357 cells expressing MRP5 assessed as cell killing after 48 hrs using propidium iodide staining by cytofluorometric analysis; assay type: functional, cell-based; in short: as §2
[16] = Cytotoxicity against human 5-FU-resistant Patu-T cells by crystal violet staining; assay type: functional, cell-based; conditions: PaTu 8988t
In short: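 Patu-8988T subclones were selected with rising 5-FU over 6 months, then kept drug-free at least 1 week. Cells were plated at 5000–10,000/well, left 24 h, then drug-exposed. They were fixed in 4% paraformaldehyde, stained with 0.5% crystal violet in methanol, lysed in 1% SDS, and read at OD 570 nm against untreated cells (100%). At least five concentrations were tested in triplicate, and IC50 was obtained by sigmoidal nonlinear regression.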

[17] = Cytotoxicity against human PANC1 cells by crystal violet staining; assay type: functional, cell-based; conditions: PANC-1; in short: as §4
[18] = Cytotoxicity against human Colo-357 cells by crystal violet staining; assay type: functional, cell-based; conditions: COLO357; in short: as §4
[19] = Cytotoxicity against human Colo-357 cells expressing MRP5 assessed as cell killing at 1 uM after 48 hrs using propidium iodide staining by cytofluorometric analysis; assay type: functional, COLO357; in short: as §2
MRP5 [20] = experiment: Induction of MRP5 expression in human MRP5 vector transfected Colo-357 cells by RT-PCR analysis relative to control; assay type: cell-based, COLO357; conditions: Colo-357 cells transfected with human MRP5 vector, read-out: FC
In short: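 Colo-357 cells were transfected with pcDNA3.1/hygro-MRP5 or empty vector, split after 48 h and selected in hygromycin B. MRP5 mRNA was measured by quantitative real-time RT-PCR (20 ng cDNA) relative to the vector-only clone.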

[21] = Cytotoxicity against human Colo-357 cells assessed as cell killing at 3 uM after 48 hrs using propidium iodide staining by cytofluorometric analysis; assay type: functional, COLO357; in short: as §2
[22] = Cytotoxicity against human Aspc-1 cells by crystal violet staining; assay type: functional, cell-based; conditions: ASPC1; in short: as §4
[23] = Cytotoxicity against human MRP5 knockdown Patu-02 cells assessed as increase of cell death at 3.3 uM after 48 hrs using propidium iodide staining by cytofluorometric analysis; assay type: functional; in short: as §1
[24] = Cytotoxicity against human Patu-S cells by crystal violet staining; assay type: functional, cell-based; in short: as §4
[25] = Cytotoxicity against human MRP5 knockdown Patu-02 cells assessed as increase of cell death at 10 uM after 48 hrs using propidium iodide staining by cytofluorometric analysis; assay type: functional; in short: as §1
[26] = Cytotoxicity against human Patu-02 cells assessed as increase of cell death at 33 uM after 48 hrs using propidium iodide staining by cytofluorometric analysis; assay type: functional; in short: as §1
[27] = Cytotoxicity against human T3M4 cells by crystal violet staining; assay type: functional, cell-based; in short: as §4
[28] = Cytotoxicity against human Colo-357 cells expressing MRP5 assessed as cell killing at 33 uM after 48 hrs using propidium iodide staining by cytofluorometric analysis; assay type: functional, COLO357; in short: as §2
[29] = Cytotoxicity against human Colo-357 cells expressing MRP5 assessed as cell killing at 3 uM after 48 hrs using propidium iodide staining by cytofluorometric analysis; assay type: functional, COLO357; in short: as §2

T1 sequence (O15440 whole entry): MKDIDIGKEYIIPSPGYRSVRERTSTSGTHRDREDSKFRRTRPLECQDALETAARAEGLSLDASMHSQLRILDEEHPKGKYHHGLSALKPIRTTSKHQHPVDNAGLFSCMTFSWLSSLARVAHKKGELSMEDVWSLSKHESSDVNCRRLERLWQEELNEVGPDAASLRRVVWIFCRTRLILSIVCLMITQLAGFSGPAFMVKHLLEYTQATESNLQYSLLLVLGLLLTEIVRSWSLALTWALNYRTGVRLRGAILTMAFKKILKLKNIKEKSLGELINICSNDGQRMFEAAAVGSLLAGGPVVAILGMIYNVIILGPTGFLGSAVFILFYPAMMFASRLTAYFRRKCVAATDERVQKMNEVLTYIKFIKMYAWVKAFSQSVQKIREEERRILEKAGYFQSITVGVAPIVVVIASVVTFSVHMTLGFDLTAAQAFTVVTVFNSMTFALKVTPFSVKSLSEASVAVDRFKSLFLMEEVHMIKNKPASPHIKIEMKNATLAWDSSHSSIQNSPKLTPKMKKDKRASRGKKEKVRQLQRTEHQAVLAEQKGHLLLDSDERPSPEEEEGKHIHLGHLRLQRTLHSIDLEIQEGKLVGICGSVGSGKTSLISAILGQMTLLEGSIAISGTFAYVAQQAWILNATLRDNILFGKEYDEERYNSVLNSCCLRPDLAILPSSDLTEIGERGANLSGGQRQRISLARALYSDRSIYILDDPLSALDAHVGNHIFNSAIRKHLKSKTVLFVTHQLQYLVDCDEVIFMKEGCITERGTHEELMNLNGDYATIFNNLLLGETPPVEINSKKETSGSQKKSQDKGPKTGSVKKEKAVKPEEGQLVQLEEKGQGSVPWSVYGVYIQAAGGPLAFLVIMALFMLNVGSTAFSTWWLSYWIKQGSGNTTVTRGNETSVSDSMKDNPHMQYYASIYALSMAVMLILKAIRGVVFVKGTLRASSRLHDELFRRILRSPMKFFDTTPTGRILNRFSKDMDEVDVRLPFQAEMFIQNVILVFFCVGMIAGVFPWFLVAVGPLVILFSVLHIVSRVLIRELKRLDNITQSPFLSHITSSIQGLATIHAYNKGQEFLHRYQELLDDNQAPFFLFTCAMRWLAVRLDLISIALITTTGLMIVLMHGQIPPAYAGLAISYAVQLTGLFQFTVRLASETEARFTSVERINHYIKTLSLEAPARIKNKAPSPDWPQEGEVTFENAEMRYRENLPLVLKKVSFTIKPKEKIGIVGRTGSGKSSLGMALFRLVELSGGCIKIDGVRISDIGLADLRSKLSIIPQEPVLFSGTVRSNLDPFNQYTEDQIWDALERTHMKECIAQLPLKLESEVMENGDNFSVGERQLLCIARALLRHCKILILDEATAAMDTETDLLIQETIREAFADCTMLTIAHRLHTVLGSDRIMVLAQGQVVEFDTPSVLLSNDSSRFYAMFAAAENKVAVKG

Q: Which results are given for `O=c1[nH]cc(F)c(=O)[nH]1` [FLUOROURACIL]?
A: Activity [1]: 66%; Activity [2]: 39.1%; fold induction at 4383 h (MRP5 [3]): 2.4; Activity [4]: 94%; Activity [5]: 26.4%; Activity [6]: 27%; Activity [7]: 59.2%; IC50 [8]: 3.95 µM; fold change (FC) [9]: 2.1; IC50 [10]: 2.08 µM; Activity [11]: 10%; Activity (PaTu 8988t): inactive; fold induction at 4383 h (MRP4): 2.5; Activity [12]: 53%; IC50 (DAN-G): 4.38 µM; Activity [13]: Not Active; Activity [14]: 80%; Activity [15]: 54.6%; Activity (COLO357): inactive; IC50 [16]: 33.2 µM; IC50 [17]: 3.94 µM; IC50 [18]: 2.05 µM; Activity [19]: 16.4%; fold induction (MRP5 [20]): 4.3; Activity [21]: 45.4%; IC50 [22]: 2.97 µM; Activity [23]: 36%; IC50 [24]: 2.93 µM; Activity [25]: 53%; Activity [26]: 63%; IC50 [27]: 0.33 µM; Activity [28]: 44.9%; Activity [29]: 31.2%

Q: Which results are given for `Nc1ccn([C@@H]2O[C@H](CO)[C@@H](O)C2(F)F)c(=O)n1` [GEMCITABINE]?
A: IC50 [8]: 0.0034 µM; IC50 [10]: 0.0028 µM; IC50 (DAN-G): 0.0034 µM; IC50 [17]: 0.001 µM; IC50 [18]: 0.00036 µM; IC50 [22]: 0.004 µM; IC50 [24]: 0.0032 µM; IC50 [27]: 0.0015 µM

Q: With `Sc1ncnc2nc[nH]c12` [MERCAPTOPURINE ANHYDROUS] as the compound, how does the IC50 [8] read?
A: 9.69 µM

Q: What about the IC50 [10] of the same compound?
A: 4.09 µM

Q: What about the IC50 (DAN-G) of the same compound?
A: 4.06 µM

Q: What about the IC50 [17] of the same compound?
A: 6.39 µM

Q: And the IC50 [18]?
A: 6.12 µM

Q: And the IC50 [22]?
A: 2.45 µM

Q: What about the IC50 [24] of the same compound?
A: 11.1 µM

Q: What about the IC50 [27] of the same compound?
A: 2.63 µM

Q: With `Nc1nc2[nH]cnc2c(=S)[nH]1` [THIOGUANINE] as the compound, how does the IC50 [8] read?
A: 2.26 µM

Q: What about the IC50 [10] of the same compound?
A: 3.43 µM

Q: What about the IC50 (DAN-G) of the same compound?
A: 4.32 µM

Q: What about the IC50 [17] of the same compound?
A: 8.31 µM

Q: And the IC50 [18]?
A: 2.09 µM

Q: And the IC50 [22]?
A: 2.8 µM

Q: What about the IC50 [24] of the same compound?
A: 2.21 µM

Q: And the IC50 [27]?
A: 1.28 µM
